These results are taken from ChEMBL document CHEMBL1781892, “Microwave assisted synthesis and structure-activity relationship of 4-hydroxy-N'-[1-phenylethylidene]-2H/2-methyl-1,2-benzothiazine-3-carbohydrazide 1,1-dioxides as anti-microbial agents” (2011).

Structures are written as SMILES.

In one test the test system is Pseudomonas aeruginosa. Put plainly: Antibacterial activity against Pseudomonas aeruginosa using 1 x 10^4 CFU/ml inoculum after 24 hrs by microdilution method. The class given is functional. In general terms: In broth dilution the organism is exposed to a series of concentrations in liquid medium.
Test [1] has as its system Curvularia australiensis. Put plainly: Antifungal activity against Drechslera australiensis using 1 x 10^5 spore/100 uL after 72 hrs by microdilution method. The class given is functional.
The next test deals with Bacillus cereus. As to the kind of experiment: Antibacterial activity against Bacillus cereus using 1 x 10^4 CFU/ml inoculum after 24 hrs by microdilution method. The class given is functional.
Test [2] can be described thus: Antifungal activity against Trichoderma reesei using 1 x 10^5 spore/100 uL assessed as 99.5% fungal killing of original inoculum after 72 hrs by microdilution method. The class given is functional.
The next test has as its system Bacillus thuringiensis. Put plainly: Antibacterial activity against Bacillus thuringiensis using 1 x 10^4 CFU/ml inoculum after 24 hrs by microdilution method. The class given is functional.
For another test, the system named is Salmonella typhi. Put plainly: Antibacterial activity against Salmonella typhi using 1 x 10^4 CFU/ml inoculum after 24 hrs by microdilution method. The test is classed as functional, Salmonella enterica subsp. enterica serovar Typhi.
The test system of test [3] is Curvularia australiensis. Put plainly: Antifungal activity against Drechslera australiensis using 1 x 10^5 spore/100 uL assessed as 99.5% fungal killing of original inoculum after 72 hrs by microdilution method. The test is classed as functional.
Test [4] relates to Aspergillus flavus. Put plainly: Antifungal activity against Aspergillus flavus using 1 x 10^5 spore/100 uL after 72 hrs by microdilution method. The test is classed as functional.
For test [5], the system named is Aspergillus fumigatus. Put plainly: Antifungal activity against Aspergillus fumigatus using 1 x 10^5 spore/100 uL after 72 hrs by microdilution method. The test is classed as functional.
Test [6] relates to Aspergillus niger. As to the kind of experiment: Antifungal activity against Aspergillus niger using 1 x 10^5 spore/100 uL assessed as 99.5% fungal killing of original inoculum after 72 hrs by microdilution method. The test is classed as functional.
Another test relates to Bacillus subtilis. Put plainly: Antibacterial activity against Bacillus subtilis using 1 x 10^4 CFU/ml inoculum after 24 hrs by microdilution method. The test is classed as functional.
Test [7] is described as follows: Antifungal activity against Trichoderma reesei using 1 x 10^5 spore/100 uL after 72 hrs by microdilution method. The test is classed as functional. In short, it runs like this:
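Spores washed from malt agar cultures with sterile 0.85% saline plus 0.1% Tween 80, adjusted to about 1.0×10^5 per 100 µl well. Compounds from a 1 mg/ml DMSO stock were serially diluted in malt broth with inoculum in 96-well plates and incubated 72 h at 28 °C. MIC is the lowest concentration with no visible growth under a binocular microscope. DMSO served as negative control.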

Test [8] concerns Aspergillus flavus. As to the kind of experiment: Antifungal activity against Aspergillus flavus using 1 x 10^5 spore/100 uL assessed as 99.5% fungal killing of original inoculum after 72 hrs by microdilution method. The class given is functional.
Test [9] concerns Aspergillus fumigatus. Put plainly: Antifungal activity against Aspergillus fumigatus using 1 x 10^5 spore/100 uL assessed as 99.5% fungal killing of original inoculum after 72 hrs by microdilution method. The test is classed as functional.
Another test deals with Escherichia coli. Put plainly: Antibacterial activity against Escherichia coli using 1 x 10^4 CFU/ml inoculum after 24 hrs by microdilution method. The class given is functional.
Test [10] relates to Trichoderma viride. Put plainly: Antifungal activity against Trichoderma viride using 1 x 10^5 spore/100 uL assessed as 99.5% fungal killing of original inoculum after 72 hrs by microdilution method. The test is classed as functional.
The subject of test [11] is Trichoderma viride. As to the kind of experiment: Antifungal activity against Trichoderma viride using 1 x 10^5 spore/100 uL after 72 hrs by microdilution method. The class given is functional.
Test [12] concerns Aspergillus niger. As to the kind of experiment: Antifungal activity against Aspergillus niger using 1 x 10^5 spore/100 uL after 72 hrs by microdilution method. The class given is functional.
The next test has as its system Staphylococcus aureus. As to the kind of experiment: Antibacterial activity against Staphylococcus aureus using 1 x 10^4 CFU/ml inoculum after 24 hrs by microdilution method. The class given is functional.

As to `COc1cccc(/C(C)=N/NC(=O)C2=C(O)c3ccccc3S(=O)(=O)N2C)c1`, the MIC against Pseudomonas aeruginosa was 26.8 ×10⁻² umol; against Curvularia australiensis [1], 81.7 ×10⁻² umol; in the test on Bacillus cereus it was 7 ×10⁻² umol; against Bacillus thuringiensis, 7.8 ×10⁻² umol; against Salmonella typhi, 29.4 ×10⁻² umol; against Aspergillus flavus [4] it was 92.6 ×10⁻² umol. Moreover, the MIC is 85.7 ×10⁻² umol in the test on Aspergillus fumigatus [5]; 7.7 ×10⁻² umol in the test with Bacillus subtilis; 79.6 ×10⁻² µmol in test [7]; 25.6 ×10⁻² umol with Escherichia coli; 80.5 ×10⁻² umol with Trichoderma viride [11]; 90.1 ×10⁻² umol in the test with Aspergillus niger [12]. The same compound had an MIC in the test with Staphylococcus aureus of 24.1 ×10⁻² umol. The MFC in test [2] is 159 ×10⁻² µmol; in the test on Curvularia australiensis [3], 154.8 ×10⁻² umol; in the test with Aspergillus niger [6] it was 190 ×10⁻² umol; with Aspergillus flavus [8] it was 188.9 ×10⁻² umol; in the test on Aspergillus fumigatus [9], 168.2 ×10⁻² umol; in the test with Trichoderma viride [10] it was 160.4 ×10⁻² umol.

Take `C/C(=N\NC(=O)C1=C(O)c2ccccc2S(=O)(=O)N1)c1ccc(I)cc1`: the MIC against Pseudomonas aeruginosa worked out at 30.9 ×10⁻² umol; with Curvularia australiensis [1], 74 ×10⁻² umol; in the test on Bacillus cereus, 9.1 ×10⁻² umol; against Bacillus thuringiensis it was 9.4 ×10⁻² umol; against Salmonella typhi, 33.4 ×10⁻² umol; against Aspergillus flavus [4] it was 89.9 ×10⁻² umol. Further, the MIC in the test on Aspergillus fumigatus [5] is 82 ×10⁻² umol; against Bacillus subtilis, 9.5 ×10⁻² umol; in test [7], 70.3 ×10⁻² µmol; with Escherichia coli, 29.5 ×10⁻² umol; against Trichoderma viride [11], 71.3 ×10⁻² umol; in the test with Aspergillus niger [12], 91.5 ×10⁻² umol. Besides, the MIC in the test with Staphylococcus aureus was found to be 28.2 ×10⁻² umol. For the same compound, the MFC in [2] was 134 ×10⁻² µmol; in the test on Curvularia australiensis [3], 145.8 ×10⁻² umol; with Aspergillus niger [6], 166.1 ×10⁻² umol; in the test with Aspergillus flavus [8], 179.8 ×10⁻² umol; in the test with Aspergillus fumigatus [9] it was 159.2 ×10⁻² umol; in the test on Trichoderma viride [10], 139.7 ×10⁻² umol.

In the case of `C/C(=N\NC(=O)C1=C(O)c2ccccc2S(=O)(=O)N1)c1ccc(N)cc1`, the MIC was found to be 24.5 ×10⁻² umol in the test with Pseudomonas aeruginosa; 70 ×10⁻² umol against Curvularia australiensis [1]; 6.2 ×10⁻² umol against Bacillus cereus; 6.1 ×10⁻² umol with Bacillus thuringiensis; 27.7 ×10⁻² umol in the test with Salmonella typhi; 82.9 ×10⁻² umol in the test with Aspergillus flavus [4]. For the same compound, the MIC against Aspergillus fumigatus [5] was 74 ×10⁻² umol; against Bacillus subtilis, 6 ×10⁻² umol; in [7], 70.3 ×10⁻² µmol; against Escherichia coli, 22.9 ×10⁻² umol; in the test with Trichoderma viride [11] it was 71.3 ×10⁻² umol; with Aspergillus niger [12], 83.8 ×10⁻² umol. This compound also yielded an MIC in the test on Staphylococcus aureus of 20.5 ×10⁻² umol. The MFC in test [2] was found to be 138 ×10⁻² µmol; in the test on Curvularia australiensis [3], 129.5 ×10⁻² umol; with Aspergillus niger [6], 177.5 ×10⁻² umol; in the test on Aspergillus flavus [8], 175.9 ×10⁻² umol; with Aspergillus fumigatus [9], 150.1 ×10⁻² umol; in the test on Trichoderma viride [10], 142.8 ×10⁻² umol.
